Experiments:
AChE = AChE (Homo sapiens, UniProt P22303); test: biochemical
PC12 cells = test: Cytotoxicity in PC12 cells; assay type: cell-based; details: 10 μM, 24 h
Procedure, shortened: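 PC12 cells were grown in DMEM with 10% FBS and penicillin/streptomycin (37 °C, 5% CO2), seeded at 10⁵/well and left 24 h. Test compound (DMSO stock diluted in medium) was given at 10 μM for 24 h, with edaravone as positive control. MTT was added for 2 h, formazan was dissolved in DMSO, and absorbance was read at 490 nm.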

[1] = Acute oral toxicity test in mice; assay type: in vivo; details: both, ICR, mouse, in vivo, po
Procedure, shortened: (§1)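 ICR mice (18–22 g, half male, half female), seven groups of 10. Single oral gavage of 1310, 1638, 2048, 2560, 3200 or 4000 mg/kg, suspended in 0.5% carboxymethyl cellulose; the control group received vehicle. General behaviour, toxicity signs and mortality were followed for 14 days. LD50 was estimated by log-probit regression of mortality.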

ICR mice = test: Acute oral toxicity test in mice; assay type: in vivo; details: for deaths: 10 animals; for deaths / death rate: 14 day
Procedure, shortened: as §1

AD model rats [2] = test: Open-field test in Aβ25-35-induced AD model rats; assay type: in vivo; details: for total distance moved in open field: AD rats, Aβ model group 17.34 ± 3.88
Procedure, shortened: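 After 1 h acclimation, each rat explored a dimly lit 100 × 100 × 50 cm box for 2 min, with 70% ethanol cleaning between trials. Video gave total distance and central-zone time. Mean ± SEM, t-test.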

AD model rats [3] = test: Morris water maze in Aβ25-35-induced AD model rats; assay type: in vivo; details: compared to the model rats (p < 0.05)
Procedure, shortened: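 Pool 180 cm wide, water at 25 ± 1 °C, hidden platform 2 cm submerged. Training: four 2-min trials daily (30 min apart) for 5 days. Escape latency and swim path were video-tracked. Probe trial: platform removed, 2-min swim, crossings counted. Mean ± SEM, t-test.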

AD model rats [4] = test: HE staining of hippocampus CA3 region of AD model rats; assay type: in vivo; details: AD rats, 5, 10, and 20 mg/kg
AD model rats [5] = test: Nissl staining of hippocampal CA1 region of AD model rats; assay type: in vivo; details: 10 and 20 mg/kg groups
Procedure, shortened: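 Brains were paraformaldehyde-postfixed and cryoprotected in 30% sucrose. Frozen 25 μm hippocampal sections were stained with 2% cresyl violet for 5 min. Necrotic CA1 cells were counted by light microscopy (n = 5 rats/group, three sections per rat).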

AD model rats [6] = test: Bielschowsky silver staining of hippocampus of AD model rats; assay type: in vivo; details: AD rats, 10, 20 mg/kg, versus AD model group
Procedure, shortened: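 SD rats (8 weeks, 280 ± 10 g) got bilateral hippocampal Aβ25-35 (10 μg in 2 μL, pre-aggregated 4 days at 37 °C); sham rats got saline. Formalin-fixed paraffin coronal sections (40 μm) were stained by modified Bielschowsky silver (20% AgNO3, ammoniacal silver), and positive neurons were counted at 10 × 40.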

Aβ1-42 = test: Immunohistochemistry for Aβ1-42 in hippocampus of AD model rats; assay type: in vivo; details: AD rats, 10, 20 mg/kg, compared with the model group (p < 0.05)
Procedure, shortened: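 Hippocampal sections from five rats: endogenous peroxidase blocked, 5% normal goat serum in 0.3% Triton/PBS, rabbit anti-Aβ1-42 (1:300) overnight at 4 °C, biotinylated goat anti-rabbit (1:500) 1 h at room temperature, then DAB for 10 min.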

[7] = mice, single oral dose 1310 mg/kg
[8] = mice, single oral dose 1638 mg/kg
[9] = mice, single oral dose 2048 mg/kg
[10] = mice, single oral dose 2560 mg/kg
[11] = mice, single oral dose 3200 mg/kg
[12] = mice, single oral dose 4000 mg/kg

AChE, sequence (P22303 32-614): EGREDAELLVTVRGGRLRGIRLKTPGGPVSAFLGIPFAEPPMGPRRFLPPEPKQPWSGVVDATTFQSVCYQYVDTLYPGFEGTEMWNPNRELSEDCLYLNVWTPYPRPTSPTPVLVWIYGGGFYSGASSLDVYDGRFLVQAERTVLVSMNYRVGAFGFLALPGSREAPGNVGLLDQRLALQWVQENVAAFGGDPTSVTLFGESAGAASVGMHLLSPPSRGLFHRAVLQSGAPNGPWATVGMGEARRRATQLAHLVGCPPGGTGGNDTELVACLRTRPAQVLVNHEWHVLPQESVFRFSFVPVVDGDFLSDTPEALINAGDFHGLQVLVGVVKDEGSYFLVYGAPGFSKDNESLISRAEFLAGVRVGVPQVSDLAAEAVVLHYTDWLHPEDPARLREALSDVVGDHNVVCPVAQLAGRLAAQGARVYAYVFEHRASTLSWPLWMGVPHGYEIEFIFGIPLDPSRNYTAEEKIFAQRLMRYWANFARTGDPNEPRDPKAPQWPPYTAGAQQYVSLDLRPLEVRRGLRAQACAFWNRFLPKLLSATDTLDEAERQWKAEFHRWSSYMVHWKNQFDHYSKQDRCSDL

COc1c(OC(=O)N(C)c2ccccc2)cc2oc3cc4c(c(O)c3c(=O)c2c1CC=C(C)C)C=CC(C)(C)O4 [AMG-1, 5-Hydroxy-8-methoxy-2,2-dimethyl-7-(3-methylbut-2-en-1-yl)-6-oxo-2,6-dihydropyrano[3,2-b]xanthen-9-yl methyl(phenyl)carbamate]
IC50 (AChE): 52.6 ± 11.3 µM
inhibition ratio (cytotoxic effect, cell proliferation) (PC12 cells): 7.2%
LD50 at 14 day [1]: 2470 mg/kg
toxicity at the dose for administration (ICR mice; level of 20 mg/kg or less): no obvious toxicity
signs of toxicity (ICR mice; mice, acute oral toxicity experiment period): messy furs and loose gray stool around the anus
time found dead after administration (ICR mice; mice, highest dosed group 4000 mg/kg oral): 16 to 48 h
deaths (ICR mice; [7]): 0
death rate (ICR mice; [7]): 0%
deaths (ICR mice; [8]): 1
death rate (ICR mice; [8]): 10%
deaths (ICR mice; [9]): 4
death rate (ICR mice; [9]): 40%
deaths (ICR mice; [10]): 6
death rate (ICR mice; [10]): 60%
deaths (ICR mice; [11]): 7
death rate (ICR mice; [11]): 70%
deaths (ICR mice; [12]): 9
death rate (ICR mice; [12]): 90%
time spent in the central zone in open field (AD model rats [2]; AD rats, 5, 10, 20 mg/kg oral 30 days, compared to the Aβ model group): dose-dependent increase
total distance moved in open field (AD model rats [2]; AMG-1 20 mg/kg oral once daily 30 days): 28.55 ± 6.87 m
time in the target quadrant (AD model rats [3]; probe trial): significantly more time
time to reach the place of the removed platform (AD model rats [3]; probe trial): significantly less time
escape latency in Morris water maze (AD model rats [3]; retention phase): significant improvements
total distance traveled in Morris water maze (AD model rats [3]; retention phase): significant improvements
pyramidal cell morphology and density, hippocampus CA3 (HE staining) (AD model rats [4]): better cell morphology and density than those in the model group
neuronal damage in hippocampal CA1 (Nissl staining) (AD model rats [5]): significantly attenuated
number of senile plaques in hippocampus (silver staining) (AD model rats [6]): less
expression of Aβ1-42 in hippocampus (immunohistochemistry) (Aβ1-42): significantly reduced expression

CCN(C(=O)Oc1cc2oc3cc4c(c(O)c3c(=O)c2c(CC=C(C)C)c1OC)C=CC(C)(C)O4)c1ccccc1 [AMG-2, 5-Hydroxy-8-methoxy-2,2-dimethyl-7-(3-methylbut-2-en-1-yl)-6-oxo-2,6-dihydropyrano[3,2-b]xanthen-9-yl ethyl(phenyl)carbamate]
IC50 (AChE): 35.1 ± 9.38 µM
inhibition ratio (cytotoxic effect, cell proliferation) (PC12 cells): 6.7%

COc1c(OC(=O)N(C)c2ccccc2C)cc2oc3cc4c(c(O)c3c(=O)c2c1CC=C(C)C)C=CC(C)(C)O4 [AMG-3, 5-Hydroxy-8-methoxy-2,2-dimethyl-7-(3-methylbut-2-en-1-yl)-6-oxo-2,6-dihydropyrano[3,2-b]xanthen-9-yl methyl(o-tolyl)carbamate]
IC50 (AChE): 32.9 ± 7.78 µM
inhibition ratio (cytotoxic effect, cell proliferation) (PC12 cells): 5.9%

COc1cc2c(cc1OC)C(=O)C(CC1CCN(Cc3ccccc3)CC1)C2 (stereo not drawn) [donepezil, reference compound]
total distance moved in open field (AD model rats [2]; donepezil 1 mg/kg oral once daily 30 days): 31.37 ± 7.14 m

CC1=NN(c2ccccc2)C(=O)C1 [edaravone, reference compound]
inhibition ratio (cytotoxic effect, cell proliferation) (PC12 cells): 0%

COc1c(O)cc2oc3cc(O)c(CC=C(C)C)c(O)c3c(=O)c2c1CC=C(C)C [α-M, 1,3,6-trihydroxy-7-methoxy-2,8-bis(3-methylbut-2-en-1-yl)-9H-xanthen-9-one, reference compound]
IC50 (AChE): 34.3 ± 6.06 µM
inhibition ratio (cytotoxic effect, cell proliferation) (PC12 cells): 73.1%
